Data set [1] concerns Plasma. Nature of the data set: Fraction unbound in human plasma by LC-MS/MS analysis. The data set is classed as ADME, cell-free.
A short description of data set [2]: Volume of distribution at steady state in Han Wistar rat at 10 mg/kg, po and 3 mg/kg, iv. Particulars: in vivo, read-out: Vdss. The data set is classed as ADME, organism-based. In a few lines:
(§1)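 Rat PK study: oral dose 10 mg/kg in 0.1% HPMC; intravenous dose 3 mg/kg in 40% DMA/40% TEG/20% saline. Half-life taken from the iv arm; F not determined where no oral dose was given.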

Data set [3] in a line: Oral bioavailability in Han Wistar rat at 10 mg/kg. The data set is classed as ADME, organism-based. Particulars: in vivo. In a few lines:
as §1

In data set [4] the test system is Plasma. Kind of data set: Drug uptake in plasma of po dosed nude mouse xenografted with human A375 cells after 2 hrs. The data set is classed as ADME, organism-based, A-375. Particulars: in vivo. In a few lines: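 A375 xenograft mice given a single oral dose; tumors and plasma harvested 2 h later. Tumor pERK measured by Western blot with equal protein loading, normalized to total ERK, and expressed as percent reduction in pERK.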
On the technique in general: In xenograft studies the graft and the host belong to different species.

The structures appear in SMILES notation.

Usually bioavailability stands for the share of a dose that reaches the circulation, judged against a reference dose that is usually intravenous. Low values mean little systemic uptake, high ones much systemic uptake.

Take `C[C@@H](NC(=O)[C@H]1CCCNC1)c1ccc(Nc2ncc3cc(-c4ccncc4)ccc3n2)cc1`: in the data set with Plasma [1], the “Cp(f)” value is recorded as 1.7%.
Regarding `C[C@@H](NC(=O)[C@H]1CCCCN1CCO)c1ccc(Nc2ncc3cc(-c4ccncc4)ccc3n2)cc1`, the “Cp(f)” value with Plasma [1] stood at 3.4%.
Same read-out and setting: to `CC(=O)N[C@H](C)c1ccc(Nc2ncc3cc(-c4ccncc4)cc(C)c3n2)cc1` belongs less than 1%; to `C[C@@H](NC(=O)C1CCNCC1)c1ccc(Nc2ncc3cc(-c4ccncc4)ccc3n2)cc1`, 3.4%; to `CC(=O)N[C@H](C)c1ccc(Nc2ncc3cc(-c4ccncc4)c(C)cc3n2)cc1`, 1.9%.
For `COCCC(=O)N(C)c1ccc(Nc2ncc3cc(-c4ccncc4)ccc3n2)cc1`, the Vd in data set [2] was 0.7 L/kg. The bioavailability in data set [3] worked out at 60%.
Consider `C[C@@H](NC(=O)C1CCCCN1C)c1ccc(Nc2ncc3cc(-c4ccncc4)ccc3n2)cc1` (mixture of isomers), for which, in the data set on Plasma [1], the “Cp(f)” value is reported as 3.8%.
Still for that read-out and setting: as for `C[C@@H](NC1=CC(=O)NCC1)c1ccc(Nc2ncc3cc(-c4ccncc4)ccc3n2)cc1`, the figure is 2.3%.
As for `CC(=O)N[C@H](C)c1ccc(Nc2ncc3cc(-c4ccncc4)cc(Cl)c3n2)cc1`, in the data set on Plasma [1], the “Cp(f)” value is recorded as less than 1%.
Take `COCCNC(C)c1ccc(Nc2ncc3cc(-c4ccncc4)ccc3n2)cc1` (configuration not stated): the Vd in data set [2] came out at 4.9 L/kg. Also, the “Cp(f)” value in the data set with Plasma [1] is listed as 9.4%. Moreover, the bioavailability in data set [3] is 31%.
Consider `CC(=O)N[C@H](C)c1ccc(Nc2ncc3cc(-c4ccncc4)c(Cl)cc3n2)cc1`, for which the “Cp(f)” value in the data set with Plasma [1] is listed as less than 1%.
With `C[C@@H](NC(=O)[C@H]1CCCCN1)c1ccc(Nc2ncc3cc(-c4ccncc4)ccc3n2)cc1`, the Vd in data set [2] worked out at 13 L/kg. Moreover, the “Cp(f)” value with Plasma [1] was determined as 5.1%. This molecule registered a bioavailability in data set [3] of 28%.
On to `COc1cc2nc(Nc3ccc([C@@H](C)NC(C)=O)cc3)ncc2cc1-c1ccncc1`, for which the Vd in data set [2] is 0.67 L/kg.
Turning to `C[C@@H](NC1=CC(=O)CNC1)c1ccc(Nc2ncc3cc(-c4ccncc4)ccc3n2)cc1`, the Vd in data set [2] came to 7.9 L/kg. Moreover, in the data set with Plasma [1], the “Cp(f)” value is 3.6%.
As to `CC(=O)N[C@H](C)c1ccc(Nc2ncc3cc(-c4ccncc4)ccc3n2)cc1`, in data set [2], the Vd amounted to 0.8 L/kg. In addition, the “Cp(f)” value in the data set on Plasma [1] is 6%. Also, the Drug uptake result with Plasma [4] is reported as “Dose-dependent effect”. In addition, the bioavailability in data set [3] was 100%.
As to `C[C@@H](NC1=CC(=O)CCC1)c1ccc(Nc2ncc3cc(-c4ccncc4)ccc3n2)cc1`, the Vd in data set [2] was 0.67 L/kg. The “Cp(f)” value in the data set on Plasma [1] is 1.3%. The same molecule registered a bioavailability in data set [3] of 17%.
Regarding `COCCN(C)c1ccc(Nc2ncc3cc(-c4ccncc4)ccc3n2)cc1`, the “Cp(f)” value in the data set on Plasma [1] is on record as less than 1%.
Same read-out and setting: to `C[C@@H](NC(=O)[C@H]1CCCN1)c1ccc(Nc2ncc3cc(-c4ccncc4)ccc3n2)cc1` belongs 1.4%; to `COCCC(=O)N[C@@H](C)c1ccc(Nc2ncc3cc(-c4ccncc4)ccc3n2)cc1`, less than 1%; to `COCCC(=O)N[C@H](C)c1ccc(Nc2ncc3cc(-c4ccncc4)ccc3n2)cc1`, 1.5%.
Still for that read-out and setting: as for `CC(=O)NC(C)c1ccc(Nc2ncc3cc(-c4ccncc4)ccc3n2)cc1` (configuration not stated), the figure is 5%.
